Measured values reported in ChEMBL document CHEMBL5036319, “Discovery of Novel Benzothiazepinones as Irreversible Covalent Glycogen Synthase Kinase 3β Inhibitors for the Treatment of Acute Promyelocytic Leukemia” (J Med Chem, 2021).
Active and inactive are the calls of the source. The calls are words filed in the database; no cut-off is given here.

What was measured:
NB-4 [1] = experiment: Antitumor activity against human NB-4 cells xenografted in BALB/c nude mouse assessed as reduction in tumor mass at 15 mg/kg/day, ip administered for 2 weeks; type: functional, organism-based
Procedure, shortened: (§1)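 Female Balb/c nude mice, 4 weeks old, received 2 × 10^6 NB4 cells s.c. in the right flank. Once tumours reached about 0.5 cm diameter, mice were randomised to corn-oil vehicle or drug in corn oil (n = 5). Dosing was 15 mg/kg/d i.p. once daily for 2 weeks. Caliper volume (length × width²)/2 was taken every other day, and tumours were excised and weighed at the end.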

[2] = Induction in caspase-mediated apoptosis in human NB4-DR1 cells assessed as necrotic cells at 100 uM incubated for 24 hrs by Annexin V-FITC/propidium iodide staining based flow cytometry analysis (reference value: 0.19%); type: functional
[3] = Induction in caspase-mediated apoptosis in human NB-4 cells assessed as viable cells at 50 uM incubated for 24 hrs by Annexin V-FITC/propidium iodide staining based flow cytometry analysis (reference value: 96.6%); type: functional; conditions: read-out: Activity
[4] = Induction in caspase-mediated apoptosis in human NB-4 cells assessed as necrotic cells at 12.5 uM incubated for 24 hrs by Annexin V-FITC/Propidium iodide staining based flow cytometry analysis (reference value: 0.352%); type: functional
[5] = Induction in caspase-mediated apoptosis in human NB-4 cells assessed as viable cells at 50 uM incubated for 24 hrs in presence of Z-VAD-FMK by Annexin V-FITC/propidium iodide staining based flow cytometry analysis (reference value: 96.8%); type: functional; conditions: read-out: Activity
Raji = experiment: Cytotoxicity against human Raji cells assessed as reduction in cell viability measured after 24 hrs by CCK-8 assay; type: functional, cell-based
Procedure, shortened: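 Cells were grown in RPMI-1640 or high-glucose DMEM with 10% FBS at 37 °C, 5% CO2, and seeded at 3 × 10^4 cells/well. Exposure was 24 h across serial concentrations (0−1000 μM in the screen). […] Three independent experiments, mean ± SEM.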

[6] = Cytotoxicity against HUVEC assessed as cell viability at 100 uM incubated for 24 hrs by CCK-8 assay relative to control; type: cell-based; conditions: human, read-out: Activity
Procedure, shortened: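 HUVEC and LO2 normal cells were cultured in RPMI-1640 or DMEM with 10% FBS at 37 °C, 5% CO2, and seeded at 3 × 10^4 cells/well. They were exposed for 24 h to graded concentrations. CCK-8 incubation was 3 h at 37 °C, with A450 read and viability expressed versus untreated control. Three independent experiments, mean ± SEM.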

[7] = Induction in caspase-mediated apoptosis in human NB4-DR1 cells assessed as late apoptotic cells at 12.5 uM incubated for 24 hrs by Annexin V-FITC/propidium iodide staining based flow cytometry analysis (reference value: 1.47%); type: functional
[8] = Induction in caspase-mediated apoptosis in human NB4-DR1 cells assessed as necrotic cells at 100 uM incubated for 24 hrs in presence of Z-VAD-FMK by Annexin V-FITC/propidium iodide staining based flow cytometry analysis (reference value: 0.223%); type: functional
[9] = Induction in caspase-mediated apoptosis in human NB4-DR1 cells assessed as necrotic cells at 25 uM incubated for 24 hrs in presence of Z-VAD-FMK by Annexin V-FITC/propidium iodide staining based flow cytometry analysis (reference value: 0.223%); type: functional
[10] = Induction in caspase-mediated apoptosis in human NB-4 cells assessed as late apoptotic cells at 100 uM incubated for 24 hrs in presence of Z-VAD-FMK by Annexin V-FITC/propidium iodide staining based flow cytometry analysis (reference value: 1.15%); type: functional
[11] = Induction in caspase-mediated apoptosis in human NB4-DR1 cells assessed as early apoptotic cells at 25 uM incubated for 24 hrs by Annexin V-FITC/propidium iodide staining based flow cytometry analysis (reference value: 1.43%); type: functional
[12] = Induction in caspase-mediated apoptosis in human NB-4 cells assessed as late apoptotic cells at 50 uM incubated for 24 hrs by Annexin V-FITC/propidium iodide staining based flow cytometry analysis (reference value: 1.06%); type: functional
[13] = target: Glycogen synthase kinase-3 beta (Homo sapiens, UniProt P49841); experiment: Inhibition of recombinant human GSK-3beta using GS-2 peptide as substrate incubated for 30 mins in presence of ATP by kinase-glo luminescence assay
Chain of Glycogen synthase kinase-3 beta (P49841 whole entry): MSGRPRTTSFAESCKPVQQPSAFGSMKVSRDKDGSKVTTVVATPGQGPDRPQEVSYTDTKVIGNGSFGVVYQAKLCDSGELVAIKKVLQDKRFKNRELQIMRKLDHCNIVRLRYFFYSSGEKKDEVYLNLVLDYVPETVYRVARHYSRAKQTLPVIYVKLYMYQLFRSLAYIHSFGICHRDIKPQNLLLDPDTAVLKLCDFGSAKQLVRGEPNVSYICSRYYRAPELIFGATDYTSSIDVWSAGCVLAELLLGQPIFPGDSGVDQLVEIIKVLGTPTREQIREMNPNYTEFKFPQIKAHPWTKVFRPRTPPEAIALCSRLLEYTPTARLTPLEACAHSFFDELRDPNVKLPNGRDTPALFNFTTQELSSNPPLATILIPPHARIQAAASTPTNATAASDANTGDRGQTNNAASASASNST

[14] = Induction in caspase-mediated apoptosis in human NB-4 cells assessed as late apoptotic cells at 100 uM incubated for 24 hrs by Annexin V-FITC/propidium iodide staining based flow cytometry analysis (reference value: 1.06%); type: functional
NB-4 [15] = experiment: Antitumor activity against human NB-4 cells xenografted in BALB/c nude mouse assessed as tumor growth inhibition at 15 mg/kg/day, ip administered for 2 weeks relative to control; type: functional; conditions: NB-4, ip, 336 h, read-out: TGI; procedure, shortened: as §1
[16] = Induction in caspase-mediated apoptosis in human NB-4 cells assessed as early apoptotic cells at 100 uM incubated for 24 hrs by Annexin V-FITC/propidium iodide staining based flow cytometry analysis (reference value: 2.02%); type: functional
[17] = Terminal half life in ICR mouse at 15 mg/kg, ip administered as single dose measured upto 8 hrs by LC-MS/MS analysis; type: ADME, organism-based; conditions: in vivo
Procedure, shortened: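 Male ICR mice (30 g) received a single 15 mg/kg i.p. bolus in corn oil. Orbital blood went into K3EDTA tubes at 0.08–8 h, three animals per time point (composite profile). Plasma was protein-precipitated with acetonitrile and analysed by LC–MS/MS; non-compartmental analysis.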

[18] = Induction in caspase-mediated apoptosis in human NB4-DR1 cells assessed as viable cells at 25 uM incubated for 24 hrs in presence of Z-VAD-FMK by Annexin V-FITC/propidium iodide staining based flow cytometry analysis (reference value: 96.4%); type: functional; conditions: read-out: Activity
[19] = Induction in caspase-mediated apoptosis in human NB-4 cells assessed as early apoptotic cells at 25 uM incubated for 24 hrs by Annexin V-FITC/propidium iodide staining based flow cytometry analysis (reference value: 2.02%); type: functional
[20] = Induction in caspase-mediated apoptosis in human NB4-DR1 cells assessed as early apoptosis cells at 100 uM incubated for 24 hrs in presence of Z-VAD-FMK by Annexin V-FITC/propidium iodide staining based flow cytometry analysis (reference value: 0.875%); type: functional
[21] = Induction in caspase-mediated apoptosis in human NB-4 cells assessed as late apoptotic cells at 12.5 uM incubated for 24 hrs in presence of Z-VAD-FMK by Annexin V-FITC/propidium iodide staining based flow cytometry analysis (reference value: 1.15%); type: functional
[22] = Induction in caspase-mediated apoptosis in human NB4-DR1 cells assessed as late apoptotic cells at 25 uM incubated for 24 hrs in presence of Z-VAD-FMK by Annexin V-FITC/propidium iodide staining based flow cytometry analysis (reference value: 2.54%); type: functional
[23] = Induction in caspase-mediated apoptosis in human NB-4 cells assessed as viable cells at 12.5 uM incubated for 24 hrs in presence of Z-VAD-FMK by Annexin V-FITC/propidium iodide staining based flow cytometry analysis (reference value: 96.8%); type: functional; conditions: read-out: Activity
[24] = Induction in caspase-mediated apoptosis in human NB-4 cells assessed as late apoptotic cells at 25 uM incubated for 24 hrs in presence of Z-VAD-FMK by Annexin V-FITC/propidium iodide staining based flow cytometry analysis (reference value: 1.15%); type: functional

For `C=CC(=O)N1C(=O)CC(c2ccc(F)cc2)Sc2ccccc21` (stereo not given), the Activity (NB-4 [1]) was “Active”, the Activity [2] was 6.32% and the viability at 50 µM [3] was 14.2%. The Activity [4] was 6.13%, the viability at 50 µM [5] was 78.6% and the IC50 (Raji) was 28.4 µM. The viability at 24 h, 100 µM [6] was > 70%, the Activity [7] was 5.54% and the Activity [8] was 1.4%. The Activity [9] was 0.485%, the Activity [10] was 19.6% and the Activity [11] was 2.07%. The Activity [12] was 74%, the IC50 [13] was 6.6 µM and the Activity [14] was 85.5%. For the same molecule, the inhibition in vivo at 15 mg/kg/day (NB-4 [15]) was 76%, the Activity [16] was 4.21% and the “beta t1/2” value [17] was 14.2 h. It also gave a viability at 25 µM [18] of 93%, an Activity [19] of 6.44% and an Activity [20] of 2.19%. For the same molecule, the Activity [21] was 7.39%, the Activity [22] was 5.45% and the viability at 12.5 µM [23] was 86.4%. For the same molecule, the Activity [24] was 11.2%.
